The nature of series [1]: Cmax in Sprague-Dawley rat at 30 mg/kg, po measured up to 24 hrs by LC-MS/MS analysis. It counts as ADME, organism-based. The settings on record: in vivo. Also noted: route oral, dose 30 mg/kg, time <=24. An outline of the steps:
(§1)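 Single doses given intravenously (10 mg/kg) or orally (10, 30, 90 mg/kg); plasma levels quantified by LC/MS/MS at multiple time points. Parameters reported as mean values: AUC0–t, CL, Cmax, T1/2, Tmax, and %F based on AUC.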

A short description of series [2]: AUC (0 to t) in Sprague-Dawley rat at 10 mg/kg, iv measured up to 24 hrs by LC-MS/MS analysis. The format is ADME, organism-based. Also noted: route intravenous, dose 10 mg/kg, time <=24. The settings on record: in vivo. The gist of the method: as §1
Series [3] has as its target T1, Interferon-inducible protein AIM2 (Homo sapiens) (UniProt O14862).
T1 sequence (whole entry): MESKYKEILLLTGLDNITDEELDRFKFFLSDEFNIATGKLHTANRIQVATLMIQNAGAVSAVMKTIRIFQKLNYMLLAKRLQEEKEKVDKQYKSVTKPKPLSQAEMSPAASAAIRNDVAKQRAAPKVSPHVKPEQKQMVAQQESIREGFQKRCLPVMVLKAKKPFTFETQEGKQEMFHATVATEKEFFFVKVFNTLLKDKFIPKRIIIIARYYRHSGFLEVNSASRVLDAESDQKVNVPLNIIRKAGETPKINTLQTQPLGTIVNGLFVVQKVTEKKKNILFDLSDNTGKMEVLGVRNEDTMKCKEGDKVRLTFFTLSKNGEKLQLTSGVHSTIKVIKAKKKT
Kind of series: Inhibition of AIM2 inflammasome activation in LPS-induced human THP-1 cells at 1 uM for 40 mins followed by […] stimulation for 6 h by ELISA. It counts as cell-based. The settings on record: time 400.0 min.

The test system of series [4] is THP-1. The experiment in a line: Antiinflammatory activity in human THP-1 cells assessed as inhibition of LPS-induced IL-1beta secretion in LPS stimulation for 3 hrs followed by pretreatment at 2uM for 40 min before induced with nigericin for 40 min measured by ELISA. The settings on record: THP-1, 1.333 h, time 80 min. The format is functional. An outline of the steps:
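THP-1 cells (2 × 10^5 cells/mL) differentiated with PMA (100 ng/mL) for 24 h. Next day, primed with LPS (1 μg/mL) for 3 h, then compound for 40 min, then nigericin (10 μM) for 40 min. IL-1β in supernatant measured by ELISA; % inhibition as mean ± SD of three independent experiments. The single-concentration screen used 2 μM.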

Series [5] is described as follows: Oral bioavailability in Sprague-Dawley rat at 90 mg/kg measured up to 24 hrs by LC-MS/MS analysis. The format is ADME, organism-based. The settings on record: in vivo. An outline of the steps:
as §1

Series [6] is described as follows: Cmax in Sprague-Dawley rat at 10 mg/kg, po measured up to 24 hrs by LC-MS/MS analysis. The settings on record: in vivo. The format is ADME, organism-based. More on the design: route oral, dose 10 mg/kg, time <=24. The gist of the method: as §1
Series [7] is described as follows: Oral bioavailability in Sprague-Dawley rat at 10 mg/kg measured up to 24 hrs by LC-MS/MS analysis. The format is ADME, organism-based. The settings on record: in vivo. An outline of the steps:
as §1

Series [8] deals with THP-1. The experiment in a line: Effect on IL-1beta expression in LPS-stimulated human THP-1 cells at 1 uM preincubated for 40 mins followed by LPS stimulation and measured after 3 hrs by Western blot analysis. It counts as functional, cell-based. The settings on record: time 220.0 min. An outline of the steps:
(§2)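 THP-1 cells were given compound for 40 min, then primed with LPS for 3 h. Medium supernatant was analysed for TNF-α. Cell extracts were immunoblotted for pro-IL-1β and NLRP3.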
For orientation: A western blot detects proteins with antibodies after separation by electrophoresis.

Series [9] can be described thus: Tmax in Sprague-Dawley rat at 30 mg/kg, po measured up to 24 hrs by LC-MS/MS analysis. The format is ADME, organism-based. The settings on record: in vivo. The gist of the method:
as §1

The test system of series [10] is THP-1. The experiment in a line: Effect on IL-1beta expression in LPS-stimulated human THP-1 cells preincubated for 40 mins followed by LPS addition and measured after 3 hrs by Western blot analysis. The format is functional, cell-based. The settings on record: time 220.0 min. The gist of the method:
as §2

The nature of series [11]: Half life in Sprague-Dawley rat at 10 mg/kg, iv measured up to 24 hrs by LC-MS/MS analysis. The format is ADME, organism-based. The settings on record: in vivo. An outline of the steps: as §1
For series [12], the system named is THP-1. Kind of series: Effect on NLRP3 expression in LPS-stimulated human THP-1 cells at 1 uM preincubated for 40 mins followed by LPS stimulation and measured after 3 hrs by Western blot analysis. The format is functional, cell-based. The gist of the method:
as §2

Series [13] deals with NACHT, LRR and PYD domains-containing protein 3 (Homo sapiens) (UniProt Q96P20). Kind of series: Binding affinity to NLRP3 in LPS stimulated human THP-1cells assessed as prevention of pronase-mediated protein degradation at 0.01 to 1mM incubated 50 mins before pronase treatment by label-free DARTS assay. An outline of the steps:
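Drug affinity responsive target stability: THP-1 lysates were incubated with compound (0.01–1 mM), then digested with pronase. NLRP3 remaining was detected by immunoblot.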

Series [14] concerns THP-1. Kind of series: Effect on TNFalpha expression in LPS-stimulated human THP-1 cells preincubated for 40 mins followed by LPS addition and measured after 3 hrs by Western blot analysis. It counts as functional, cell-based. The settings on record: time 220.0 min. The gist of the method:
as §2

Activity calls are given as the source filed them. The calls are words filed in the database; no cut-off is given here.

Data on one compound can be found in ChEMBL document CHEMBL5036380, “New Highly Potent NLRP3 Inhibitors: Furanochalcone Velutone F Analogues” (ACS Med Chem Lett, 2022).

Chain of NACHT, LRR and PYD domains-containing protein 3 (Homo sapiens) (Q96P20 whole entry, the tested form may be a part): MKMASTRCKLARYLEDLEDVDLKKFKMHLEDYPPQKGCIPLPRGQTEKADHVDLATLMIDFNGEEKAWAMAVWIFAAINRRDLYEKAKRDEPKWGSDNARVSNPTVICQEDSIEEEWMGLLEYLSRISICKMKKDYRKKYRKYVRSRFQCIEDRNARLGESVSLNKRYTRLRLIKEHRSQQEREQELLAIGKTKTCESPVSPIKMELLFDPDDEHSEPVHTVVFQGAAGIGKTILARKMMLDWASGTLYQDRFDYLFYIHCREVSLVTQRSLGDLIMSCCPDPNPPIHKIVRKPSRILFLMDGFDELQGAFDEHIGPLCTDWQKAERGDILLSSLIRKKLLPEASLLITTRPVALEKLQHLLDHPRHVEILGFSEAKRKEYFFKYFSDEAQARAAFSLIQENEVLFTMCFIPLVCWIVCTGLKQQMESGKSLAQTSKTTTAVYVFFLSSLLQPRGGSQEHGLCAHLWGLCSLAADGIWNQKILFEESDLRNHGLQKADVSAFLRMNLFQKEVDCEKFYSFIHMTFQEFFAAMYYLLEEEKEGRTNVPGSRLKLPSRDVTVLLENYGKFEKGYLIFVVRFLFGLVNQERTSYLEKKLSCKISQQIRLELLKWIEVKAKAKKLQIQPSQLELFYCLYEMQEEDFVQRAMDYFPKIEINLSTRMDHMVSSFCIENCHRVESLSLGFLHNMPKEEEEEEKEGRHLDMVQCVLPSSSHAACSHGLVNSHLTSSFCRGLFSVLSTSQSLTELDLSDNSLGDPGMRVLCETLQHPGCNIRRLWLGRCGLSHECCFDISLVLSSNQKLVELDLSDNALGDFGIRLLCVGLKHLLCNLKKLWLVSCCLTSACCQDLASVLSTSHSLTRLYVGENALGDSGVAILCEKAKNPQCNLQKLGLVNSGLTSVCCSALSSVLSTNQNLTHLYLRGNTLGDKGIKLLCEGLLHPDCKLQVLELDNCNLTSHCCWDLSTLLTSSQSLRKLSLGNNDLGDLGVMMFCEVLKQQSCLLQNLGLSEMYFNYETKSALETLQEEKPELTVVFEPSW

As to `COc1cc(/C=C/C(=O)c2ccc(F)cc2)c(OC)cc1Br`, the results for the Cmax in [1] and in [6] were 16.4 ng/mL and 3.35 ng/mL, respectively. The AUC(0-t) (in general, exposure summed from dosing to a finite time, without extrapolation to infinity) at 24 h in series [2] was found to be 106 ng·h/mL. Besides, the inhibition (commonly the change of the read-out against control, counted positive when it falls) in series [3] was “inactive”. Also, the inhibition at 2 µM in the series on THP-1 [4] was found to be 108%. The values for the bioavailability in [5] and in series [7] were 2.47% and 13.8%, respectively. The result in the series with THP-1 [8], in the series with THP-1 [10], in the series with THP-1 [12] and in the series on THP-1 [14] was inactive. In series [9], the time of peak concentration (Tmax) (usually the time at which the peak concentration occurs) is 1.26 h. Besides, the half-life (usually how long it takes for the measured level to halve) in series [11] is 188 min. Moreover, the Activity entry in [13] is “Dose-Dependent Effect”.
